Assay results taken from ChEMBL document CHEMBL4371098, “C-Phycocyanin from Spirulina Inhibits α-Synuclein and Amyloid-β Fibril Formation but Not Amorphous Aggregation” (J Nat Prod, 2019).
Activity calls are given as the source filed them. The rule behind the calls is not given here.

How the values were obtained:
[1] = Self fibrillation of the compound in pH 7.4 ammonium acetate buffer after 100 hrs by ThT fluorescence assay
Summary of the method: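 C-PC alone incubated in 500 mM ammonium acetate pH 7.4 at 37 °C with ThT; fluorescence at 440/490 nm tracked over time.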

Saccharomyces cerevisiae = assay: Inhibition of heat-induced amorphous aggregation of yeast ADH at 2.5 uM measured over 2 hrs by light scattering assay
Summary of the method: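 ADH (5 μM) aggregation induced with 20 mM DTT and 2 mM EDTA (final) at 42 °C; light scattering followed as absorbance at 340 nm over 2 h, with or without C-PC (2.5 μM); triplicate, mean ± SEM.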

[2] = tested on: Alpha-synuclein (Homo sapiens), P37840 [A53T]; assay: Binding affinity to human alpha-synuclein A53T mutant expressed in Escherichia coli BL21(DE3) assessed as compound-protein stable complex formation at 2 uM after 20 hrs by size-exclusion chromatographic method
[3] = tested on: Alpha-synuclein (Homo sapiens), P37840 [A53T]; assay: Binding affinity to human 15N-labeled alpha-synuclein A53T mutant expressed in Escherichia coli BL21(DE3) assessed as chemical perturbation at H50 at 7.5 uM by 2D 1H-15N HSQC NMR analysis
Summary of the method: (§1)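 Uniformly 15N-labelled monomeric αS (grown in M9 medium with [15N]NH4Cl, IPTG-induced) titrated with C-PC; 1H–15N HSQC spectra in 10 mM Na2HPO4, 100 mM NaCl, pH 7.4; amide chemical shift changes and signal-to-noise monitored using prior resonance assignments.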

[4] = tested on: Alpha-synuclein (Homo sapiens), P37840 [A53T]; assay: Inhibition of fibril formation of human alpha-synuclein A53T mutant expressed in Escherichia coli BL21(DE3) after 100 hrs by ThT fluorescence assay
Summary of the method: (§2)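 αS (10 μM) incubated 100 h at 37 °C in 500 mM ammonium acetate pH 7.4 with C-PC at αS:C-PC 2:1 to 200:1; ThT read at 440/490 nm; inhibition = end-point (100 h) ThT fluorescence with C-PC as percentage of αS alone; n = 3, mean ± SEM.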

[5] = target: Amyloid-beta precursor protein (Homo sapiens) (UniProt P05067); assay: Inhibition of amyloid beta (1 to 42) (unknown origin) fibril formation at protein to compound ratio of 5:1 after 100 hrs by ThT fluorescence assay
Amyloid-beta precursor protein (Homo sapiens), sequence (P05067 whole entry): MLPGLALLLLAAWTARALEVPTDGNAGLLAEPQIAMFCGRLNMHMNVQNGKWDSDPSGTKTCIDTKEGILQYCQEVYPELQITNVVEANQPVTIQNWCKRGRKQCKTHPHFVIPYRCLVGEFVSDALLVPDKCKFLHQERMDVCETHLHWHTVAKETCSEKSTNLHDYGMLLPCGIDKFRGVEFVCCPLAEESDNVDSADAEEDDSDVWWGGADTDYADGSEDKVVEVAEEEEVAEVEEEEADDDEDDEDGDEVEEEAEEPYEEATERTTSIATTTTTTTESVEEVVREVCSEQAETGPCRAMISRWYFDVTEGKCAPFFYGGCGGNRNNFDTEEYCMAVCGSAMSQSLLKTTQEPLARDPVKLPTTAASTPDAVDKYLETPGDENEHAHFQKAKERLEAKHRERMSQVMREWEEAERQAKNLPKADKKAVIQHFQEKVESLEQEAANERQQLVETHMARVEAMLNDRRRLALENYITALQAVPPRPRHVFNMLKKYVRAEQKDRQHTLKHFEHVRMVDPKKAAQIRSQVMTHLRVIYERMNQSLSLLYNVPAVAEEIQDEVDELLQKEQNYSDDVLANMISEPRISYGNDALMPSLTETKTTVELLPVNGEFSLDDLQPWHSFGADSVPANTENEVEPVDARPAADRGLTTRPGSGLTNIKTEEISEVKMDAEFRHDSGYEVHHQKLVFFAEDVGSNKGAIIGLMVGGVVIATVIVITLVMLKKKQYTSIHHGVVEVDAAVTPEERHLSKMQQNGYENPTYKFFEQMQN
Summary of the method: (§3)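 Aβ40 or Aβ42 (10 μM; NaOH-pretreated stock for monomerization) incubated with C-PC at 5:1 Aβ:C-PC in 500 mM ammonium acetate pH 7.4, 37 °C, sealed plates, up to 100 h; ThT fluorescence 440/490 nm; triplicate, mean ± SEM.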

[6] = tested on: Alpha-synuclein (Homo sapiens), P37840 [A53T]; assay: Inhibition of fibril formation of human alpha-synuclein A53T mutant expressed in Escherichia coli BL21(DE3) assessed as reduction in mature fibrils formation at 2 uM after 100 hrs by uranyl acetate staining based transmission electron microscopic method
Summary of the method: (§4)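 End-point samples from ThT aggregation assays (αS or Aβ 10 μM, C-PC 2 μM; αS 100 h, Aβ40 25 h, Aβ42 2 h) adsorbed on carbon-coated grids, negatively stained with 2% (w/v) uranyl acetate, imaged by TEM.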

Catalase (Bos taurus) = target: T1, Catalase (Bos taurus) (UniProt P00432); assay: Inhibition of heat-induced amorphous aggregation of bovine liver catalase at 2.5 uM measured over 2 hrs by light scattering assay
T1 sequence (whole entry): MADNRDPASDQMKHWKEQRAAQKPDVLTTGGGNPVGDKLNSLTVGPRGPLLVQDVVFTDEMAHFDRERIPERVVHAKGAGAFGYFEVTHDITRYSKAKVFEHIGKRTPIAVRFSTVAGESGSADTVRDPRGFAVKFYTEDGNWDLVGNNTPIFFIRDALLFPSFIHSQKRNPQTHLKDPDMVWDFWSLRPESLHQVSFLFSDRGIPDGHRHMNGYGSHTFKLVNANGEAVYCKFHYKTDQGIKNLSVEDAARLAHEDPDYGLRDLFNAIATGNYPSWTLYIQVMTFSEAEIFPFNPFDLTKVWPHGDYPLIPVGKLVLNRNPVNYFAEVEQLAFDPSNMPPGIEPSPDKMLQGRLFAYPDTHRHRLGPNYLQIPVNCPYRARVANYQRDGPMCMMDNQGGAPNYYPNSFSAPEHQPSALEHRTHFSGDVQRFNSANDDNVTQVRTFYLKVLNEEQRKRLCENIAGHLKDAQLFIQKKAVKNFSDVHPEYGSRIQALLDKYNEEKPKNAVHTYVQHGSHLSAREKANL
Summary of the method: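 Catalase (5 μM) aggregated by heating at 55 °C; absorbance (light scattering) at 340 nm tracked for 2 h with or without C-PC (2.5 μM); triplicate, mean ± SEM.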

[7] = target: Amyloid-beta precursor protein (Homo sapiens) (UniProt P05067); assay: Inhibition of amyloid beta (1 to 42) (unknown origin) fibril formation at 2 uM after 2 hrs by uranyl acetate staining based transmission electron microscopic method; summary of the method: as §4
[8] = tested on: Alpha-synuclein (Homo sapiens), P37840 [A53T]; assay: Induction of conformational changes in human alpha-synuclein A53T mutant expressed in Escherichia coli BL21(DE3) assessed as ion population arrival time distribution at 2 uM after 20 hrs by ion mobility-mass spectrometry analysis (reference value: 5.23 milliseconds)
[9] = tested on: Alpha-synuclein (Homo sapiens), P37840 [A53T]; assay: Inhibition of fibril formation of human alpha-synuclein A53T mutant expressed in Escherichia coli BL21(DE3) at protein to compound molar ratio of 200:1 after 100 hrs by ThT fluorescence assay relative to control; conditions: concentration not given here; summary of the method: as §2
[10] = tested on: Alpha-synuclein (Homo sapiens), P37840 [A53T]; assay: Binding affinity to human 15N-labeled alpha-synuclein A53T mutant expressed in Escherichia coli BL21(DE3) assessed as reduction in signal to noise ratio at 7.5 uM by 2D 1H-15N HSQC NMR analysis; summary of the method: as §1
[11] = target: Amyloid-beta precursor protein (Homo sapiens) (UniProt P05067); assay: Inhibition of amyloid beta (1 to 40) (unknown origin) fibril formation at protein to compound ratio of 5:1 after 100 hrs by ThT fluorescence assay; summary of the method: as §3
[12] = tested on: Alpha-synuclein (Homo sapiens), P37840 [A53T]; assay: Binding affinity to human alpha-synuclein A53T mutant expressed in Escherichia coli BL21(DE3) assessed as compound-protein stable complex formation at 2 uM after 20 hrs by native mass spectrometry analysis
Summary of the method: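 αS (10 μM) incubated with C-PC (2 μM) at 40 °C for 20 h, then analysed by native nanoelectrospray MS for αS–C-PC complex peaks versus monomer/dimer and C-PC oligomer species.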

[13] = tested on: Alpha-synuclein (Homo sapiens), P37840 [A53T]; assay: Inhibition of preformed fibrils of human alpha-synuclein A53T mutant expressed in Escherichia coli BL21(DE3) at 5 uM treated after 60 hrs during fibril elongation phase by ThT fluorescence assay
Summary of the method: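 ThT-monitored αS (10 μM) aggregation at 37 °C in 500 mM ammonium acetate pH 7.4; C-PC (5 μM) added at 60 h during elongation, and fluorescence (440/490 nm) followed afterwards; n = 3.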

[14] = target: Amyloid-beta precursor protein (Homo sapiens) (UniProt P05067); assay: Inhibition of amyloid beta (1 to 40) (unknown origin) fibril formation at 2 uM after 25 hrs by uranyl acetate staining based transmission electron microscopic method; summary of the method: as §4

C/C=C1/C(=C\c2[nH]c(/C=C3N=C(/C=C4/NC(=O)C(CC)=C4C)C(C)=C/3CCC(=O)O)c(CCC(=O)O)c2C)NC(=O)C1C (stereo unspecified)
Activity [1]: inactive
inhibition (Saccharomyces cerevisiae): inactive
Activity [2]: inactive
Activity [3]: Active
inhibition [4]: Dose-dependent effect
inhibition [5]: Active
inhibition [6]: Active
inhibition (Catalase (Bos taurus)): inactive
inhibition [7]: Active
TIME [8]: 1.4e-06 h
inhibition [9]: 50%
Activity [10]: Active
inhibition [11]: Active
Activity [12]: inactive
inhibition [13]: Active
inhibition [14]: Active
